For one molecule, inhibition results are on record in ChEMBL document CHEMBL4152320, “Discovery and development of novel salicylate synthase (MbtI) furanic inhibitors as antitubercular agents” (Eur J Med Chem, 2018).

Assay [1] has as its system Mycobacterium tuberculosis variant bovis BCG. Kind of assay: Inhibition of Mycobacterium bovis BCG salicylate synthase assessed as removal of iron after 15 days by CAS assay. In short, it runs like this:
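Same BCG culture in chelated Sauton's with compound, 15 days at 37 °C. Supernatant mixed 1:1 with Universal CAS solution, 10 min room temperature, A630 read; siderophore units = (Ar − As)/Ar × 100, Ar being blank medium with CAS.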

The test system is the same in assay [2]. Description: Inhibition of Mycobacterium bovis BCG salicylate synthase assessed as reduction in mycobactin production after 15 days. The method, boiled down: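 M. bovis BCG grown in 7H9, subcultured in chelated Sauton's, diluted 1:1000 into chelated Sauton's with sub-lethal compound concentrations; 15 days at 37 °C. Pelleted cells extracted in ethanol overnight, 0.1 M FeCl3 in ethanol added until colour stable, 1 h room temperature; mycobactins isolated and quantified.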

Molecules are shown by their SMILES. The source made the active and inactive calls. The rule behind the calls is not given here.

As to `O=C(O)c1ccc(-c2ccc([N+](=O)[O-])cc2)o1`, the inhibition result in assay [1] is “Dose-dependent effect”. The inhibition entry in assay [2] is “Active”.
